Data on 15 compounds can be found in ChEMBL document CHEMBL1140056, “Design, synthesis, and antitumor activity of new bis-aminomethylnaphthalenes” (2008).

Structures are written as SMILES. The source made the active and inactive calls. The rule behind the calls is not given here.

Test [1] is described as follows: Antitumor activity against human NCI60 cells after 48 hrs by SRB assay. Type of test: functional. The following applies: NCI60, 48 h; for TGI: read-out: pTGI (converted). In a few lines: (§1)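 Run at NCI in the 60-line human tumour panel. Five concentrations at 10-fold dilutions starting from 10^-4 M, with continuous exposure for 48 h. Growth was read by sulforhodamine B protein staining. GI50 (+50% growth), TGI (0% growth) and LC50 were interpolated from the curves, and MG-MID is the arithmetic mean across all tested lines.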
On the technique in general: In SRB staining, fixed cells bind dye roughly in proportion to their protein.

Test [2] in a line: Antitumor activity against human HL60(TB) cells after 48 hrs by SRB assay. Type of test: functional, HL-60(TB). The following applies: HL-60, 48 h. In short, it runs like this:
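NCI 60-cell-line primary screen: five concentrations at 10-fold dilutions starting from 10^-4 M. Cells exposed to drug continuously for 48 h. Growth estimated by sulforhodamine B protein assay. GI50 is the interpolated molar concentration giving +50% growth, TGI the concentration giving 0% growth, and LC50 the concentration giving 50% net cell death.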

The next test has as its system K562. Nature of the test: Antitumor activity against human K562 cells after 48 hrs by SRB assay. Type of test: functional. The following applies: K562, 48 h. In a few lines: as §1
In the next test the test system is MOLT-4. Nature of the test: Antitumor activity against human MOLT4 cells after 48 hrs by SRB assay. Type of test: functional. The following applies: MOLT-4, 48 h. In short, it runs like this: as §1
Another test has as its system RPMI-8226. The test is described as follows: Antitumor activity against human RPMI8226 cells after 48 hrs by SRB assay. Type of test: functional. The following applies: RPMI-8226, 48 h. In short, it runs like this:
as §1

The test system of a further test is SR. Nature of the test: Antitumor activity against human SR cells after 48 hrs by SRB assay. Type of test: functional. In short, it runs like this:
as §1

The subject of another test is COLO 205. Nature of the test: Antitumor activity against human COLO205 cells after 48 hrs by SRB assay. Type of test: functional. The following applies: COLO 205, 48 h. In a few lines: as §1
A further test has as its system HCT-116. Nature of the test: Antitumor activity against human HCT116 cells after 48 hrs by SRB assay. Type of test: functional. The following applies: HCT-116, 48 h. In short, it runs like this: as §1
A further test deals with HT-29. The test is described as follows: Antitumor activity against human HT29 cells after 48 hrs by SRB assay. The following applies: HT-29, 48 h. Type of test: functional. In short, it runs like this: as §1
In the next test the test system is KM12. Nature of the test: Antitumor activity against human KM12 cells after 48 hrs by SRB assay. Type of test: functional. The following applies: KM12, 48 h. In a few lines:
as §1

A further test has as its system SW-620. Nature of the test: Antitumor activity against human SW620 cells after 48 hrs by SRB assay. The following applies: SW-620, 48 h. Type of test: functional. In a few lines: as §1
The subject of a further test is LOX IMVI. Nature of the test: Antitumor activity against human LOXIMVI cells after 48 hrs by SRB assay. Type of test: functional. In short, it runs like this: as §1
For a further test, the system named is Malme-3M. The test is described as follows: Antitumor activity against human MALME3M cells after 48 hrs by SRB assay. Type of test: functional. In short, it runs like this:
as §1

For the next test, the system named is M14. The test is described as follows: Antitumor activity against human M14 cells after 48 hrs by SRB assay. Type of test: functional. The following applies: M14, 48 h. In short, it runs like this:
as §1

Another test has as its system SK-MEL-2. The test is described as follows: Antitumor activity against human SK-MEL-2 cells after 48 hrs by SRB assay. Type of test: functional. The following applies: SK-MEL-2, 48 h. In short, it runs like this:
as §1

Another test concerns SK-MEL-28. The test is described as follows: Antitumor activity against human SK-MEL-28 cells after 48 hrs by SRB assay. The following applies: SK-MEL-28, 48 h. Type of test: functional. In a few lines: as §1
The next test has as its system SK-MEL-5. Nature of the test: Antitumor activity against human SK-MEL-5 cells after 48 hrs by SRB assay. Type of test: functional. The following applies: SK-MEL-5, 48 h. In a few lines:
as §1

The test system of a further test is UACC-257. The test is described as follows: Antitumor activity against human UACC257 cells after 48 hrs by SRB assay. The following applies: UACC-257, 48 h. Type of test: functional. In short, it runs like this:
as §1

The test system of the next test is UACC-62. The test is described as follows: Antitumor activity against human UACC62 cells after 48 hrs by SRB assay. Type of test: functional. The following applies: UACC-62, 48 h. In short, it runs like this:
as §1

The test system of another test is MCF7. The test is described as follows: Antitumor activity against human MCF7 cells after 48 hrs by SRB assay. Type of test: functional. The following applies: MCF7, 48 h. In short, it runs like this: as §1
The nature of test [3]: Antitumor activity against human MCF7/ADR-RES cells after 48 hrs by SRB assay. Type of test: functional. The following applies: NCI/ADR-RES. In short, it runs like this:
as §1

In a further test the test system is MDA-MB-231. The test is described as follows: Antitumor activity against human MDA-MB-231 cells after 48 hrs by SRB assay. Type of test: functional. The following applies: MDA-MB-231, 48 h. In short, it runs like this:
as §1

Another test deals with Hs-578T. The test is described as follows: Antitumor activity against human HS578T cells after 48 hrs by SRB assay. Type of test: functional. In short, it runs like this: as §1
A further test concerns MDA-MB-435. Nature of the test: Antitumor activity against human MDA-MB-435 cells after 48 hrs by SRB assay. The following applies: MDA-MB-435, 48 h. Type of test: functional. In a few lines: as §1
The subject of the next test is MDA-N. The test is described as follows: Antitumor activity against human MDA-N cells after 48 hrs by SRB assay. Type of test: functional. In a few lines: as §1
A further test deals with T47D. Nature of the test: Antitumor activity against human T47D cells after 48 hrs by SRB assay. Type of test: functional. In a few lines: as §1
The test system of another test is Tru-Pr1. The test is described as follows: Effect on cell cycle in human […] cells at 10 uM after 48 hrs by FACS analysis. Type of test: functional, cell-based. In a few lines:
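TSU-Pr1 prostate carcinoma cells (5×10^5) in exponential growth were treated for 48 h. They were then centrifuged, fixed in ice-cold 70% ethanol, treated with lysis buffer containing RNase, and stained with propidium iodide. DNA content and cell-cycle phases were read by flow cytometry.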

As a reminder, the GI50 is the concentration giving 50% growth inhibition. The LC50 is the concentration that kills 50% of the test population. A high value points to lower toxicity. `c1ccc2c(CNCCCCCCNCc3cccc4ccccc34)cccc2c1`: in test [1], it took 5370 nM to inhibit growth by half (GI50), the LC50 is 29500 nM and the TGI is 12300 nM.
Take `COc1ccc2cc(CN3CCC(C4CCN(Cc5ccc6cc(OC)ccc6c5)CC4)CC3)ccc2c1`: the GI50 is 2950 nM in [1]; 2630 nM in test [2]; 501 nM with K562; 2190 nM in the test on MOLT-4; 1740 nM in the test with RPMI-8226; 1230 nM in the test on SR. In addition, the GI50 is 1620 nM with COLO 205; 3470 nM with HCT-116; 3390 nM in the test on HT-29; 3240 nM in the test with KM12; 3160 nM in the test with SW-620; 2820 nM in the test with LOX IMVI. The GI50 was 2290 nM with Malme-3M; 2450 nM with M14; 6460 nM with SK-MEL-2; 2630 nM in the test with SK-MEL-28; 1480 nM in the test on SK-MEL-5; 2040 nM in the test on UACC-257. Also, the GI50 is 1910 nM with UACC-62; 5250 nM in the test on MCF7; 13200 nM in test [3]; 3310 nM in the test on MDA-MB-231; 10700 nM in the test on Hs-578T; 1910 nM in the test with MDA-MB-435. The GI50 was 1700 nM with MDA-N and 1780 nM in the test with T47D. In addition, the TGI in [1] was 9770 nM. Also, the result in the test with Tru-Pr1 was inactive.
In the case of `COc1ccc2cc(CNCCCCCCNCc3ccc4cc(OC)ccc4c3)ccc2c1`, in test [1], growth was halved (GI50) at 603 nM, the LC50 was 4070 nM and the TGI is 1740 nM.
With `c1ccc2c(CNCCCN3CCN(CCCNCc4cccc5ccccc45)CC3)cccc2c1`, in test [1], it took 6610 nM to inhibit growth by half (GI50), the LC50 was 43700 nM and the TGI was 19500 nM.
Regarding `c1ccc2c(CNCCCCCCCCCCCCNCc3cccc4ccccc34)cccc2c1`, in test [1], growth was halved (GI50) at 2190 nM and the TGI is 4370 nM.
Regarding `O=C1c2c(O)ccc(O)c2C(=O)c2c(NCCNCCO)ccc(NCCNCCO)c21` [MITOXANTRONE], in test [1], growth was halved (GI50) at 47.9 nM and the TGI is 692 nM.
Regarding `c1ccc2cc(CN3CCC(C4CCN(Cc5ccc6ccccc6c5)CC4)CC3)ccc2c1`, in [1], the GI50 is 2880 nM, the LC50 was 25100 nM and the TGI is 8320 nM.
Consider `COc1ccc2cc(CNCCCN3CCN(CCCNCc4ccc5cc(OC)ccc5c4)CC3)ccc2c1`, for which, in test [1], halving of growth (GI50) required 1100 nM, the LC50 was 5620 nM and the TGI was 2450 nM.
In the case of `COc1cc(NS(C)(=O)=O)ccc1Nc1c2ccccc2nc2ccccc12` [AMSACRINE], in [1], growth was halved (GI50) at 229 nM and the TGI was 3390 nM.
As to `COc1ccc2cc(CNCCCCCCCCNCc3ccc4cc(OC)ccc4c3)ccc2c1`, in test [1], the GI50 is 1150 nM, the LC50 was 6310 nM and the TGI was 2400 nM.
The matching figures for `c1ccc2c(CN3CCC(C4CCN(Cc5cccc6ccccc56)CC4)CC3)cccc2c1`: 1950 nM, 9550 nM and 4270 nM.
The matching figures for `COc1ccc2cc(CNCCCCCCCCCCCCNCc3ccc4cc(OC)ccc4c3)ccc2c1`: 15500 nM, 55000 nM and 29500 nM.
As for `c1ccc2cc(CNCCOCCOCCNCc3ccc4ccccc4c3)ccc2c1`, in test [1], the GI50 was 1700 nM, the LC50 is 10000 nM and the TGI was 3720 nM.
Regarding `COc1ccc2cc(CNCCOCCOCCNCc3ccc4cc(OC)ccc4c3)ccc2c1`, in [1], it took 724 nM to inhibit growth by half (GI50), the LC50 was 5250 nM and the TGI was 1910 nM.
For the compound `c1ccc2c(CNCCCCCCCCNCc3cccc4ccccc34)cccc2c1`, in [1], it took 2400 nM to inhibit growth by half (GI50) and the TGI was 5250 nM.
